Screening data from PubChem BioAssay.
Compounds with a hit are over-represented: about 12% of the library has one in this group of screens.
RAM inhibit: inhibitors of the yeast RAM network, primary screen, dse1pr::URA3 reporter, 5-FOA selection; S. cerevisiae dse1pr::URA3 reporter, 5-FOA growth OD615, 2 d; analog-sensitive cbk1-as2 kinase mutant strain; inhibition, % at 50 µM; hit rate 1.8% among 190,000;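 active = inhibition above a set limit, 3 SD over mean compound inhibition, cut at about 8.4% in these data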;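 note: 0% = DMSO-only wells with no growth and 100% = 10 µM 1-NA-PP1 full growth; inhibition rescues growth on 5-FOA so higher OD means more RAM inhibition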
WT yeast gro inh: growth inhibition of WT strain, primary screen, mitochondrial fusion inhibitor project, WT and mutant strains, chemical genetic; mitochondrial fusion phenotypic screen; inhibition, % at 10 µM; hit rate 2.1% among 190,000; AID 1362, 2008; in the data active = inhibition above about 58%; tested in S. cerevisiae
ABCG2 inh: ABCG2 efflux pump inhibitors, primary screen, multiplex with ABCB1, IgMXP3 cells, flow cytometry | JC-1 efflux | inhibition, % at 6.6 µM | hit rate 0.1% among 190,000 | AID 1325, 2008;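 active = inhibition above 80%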;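 note: 0% = DMSO and 100% = nicardipine control wells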
Target sequence (Q9UNQ0 whole entry, looked up): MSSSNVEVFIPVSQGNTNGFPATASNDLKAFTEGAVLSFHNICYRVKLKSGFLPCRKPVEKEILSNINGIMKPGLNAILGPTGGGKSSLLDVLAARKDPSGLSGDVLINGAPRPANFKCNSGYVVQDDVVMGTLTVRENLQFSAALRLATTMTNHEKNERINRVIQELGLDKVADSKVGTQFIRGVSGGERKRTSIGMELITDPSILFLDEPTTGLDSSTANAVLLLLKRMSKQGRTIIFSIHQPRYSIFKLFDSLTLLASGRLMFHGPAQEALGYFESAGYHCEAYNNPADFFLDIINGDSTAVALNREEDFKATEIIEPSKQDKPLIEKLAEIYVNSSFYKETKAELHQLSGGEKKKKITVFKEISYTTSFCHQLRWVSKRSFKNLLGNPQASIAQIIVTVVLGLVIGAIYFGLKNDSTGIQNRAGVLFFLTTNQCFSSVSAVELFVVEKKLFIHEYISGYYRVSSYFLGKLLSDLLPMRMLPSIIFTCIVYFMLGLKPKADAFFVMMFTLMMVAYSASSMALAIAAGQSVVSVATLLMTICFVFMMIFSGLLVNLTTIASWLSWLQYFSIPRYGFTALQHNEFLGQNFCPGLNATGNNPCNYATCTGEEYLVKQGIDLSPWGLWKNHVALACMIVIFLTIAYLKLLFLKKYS
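Measure – % inhibition of efflux relative to nicardipine and DMSO · Test system – ABCG2 IgMXP3 and barcoded ABCB1 CCRF-Adr cell mix · Control set – nicardipine as high control, DMSO as low control · Compound – one concentration, 6.6 µM final · Signal – flow cytometry of retained JC-1 fluorescence · Timing – 10 min exposure at 25 °C with rotation, no wash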
Lmaj promast: Leishmania major promastigote growth inhibition, primary screen. Leishmania major promastigotes, resazurin fluorescence viability. inhibition, % at 10 µM. hit rate 9% among 200,000. AID 1063, 2008; in the data active = inhibition above about 50%;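 note: promastigotes grown with compound for 44 hours at 28 °C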
ABCB1 inh: ABCB1 efflux pump inhibitors, primary screen, cell-based, multiplex, flow cytometry, ABCG2 counter-screen | ATP-dependent translocase ABCB1 (Homo sapiens), P08183 | CCRF-Adr cells, JC-1 efflux | inhibition, % at 6.6 µM | hit rate 0.067% among 190,000 | AID 1326, 2008; in the data active = inhibition above about 40%;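 note: 0% = vehicle and 100% = reference inhibitor; higher value means more JC-1 retained so stronger ABCB1 efflux block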
Active calls of the source: *.

How did COc1nc(OCC#N)nc(N2CCCCC2)n1 do in these assays?
RAM inhibit: 2.4; WT yeast gro inh: -8.0; ABCG2 inh: 1.3; Lmaj promast: -1.0; ABCB1 inh: 0.2

Results for CCN(CC)Cc1c(O)ccc2c(-c3ccccc3)cc(=O)oc12 ?
RAM inhibit: 1.3; WT yeast gro inh: 9.3; ABCG2 inh: 4.5; Lmaj promast: -2.5; ABCB1 inh: 1.0

How did CCOC(=O)c1cc(CC)sc1NC(=O)c1cc(OC)c(OC)c(OC)c1 do in these assays?
RAM inhibit: 11.2*; WT yeast gro inh: -3.4; ABCG2 inh: 7.7; Lmaj promast: 1.7; ABCB1 inh: 2.0

What do the screens show for `CC(C)(C)c1ccc(OC(=O)c2ccc(-n3cncn3)nc2)cc1`?
RAM inhibit: 4.3; WT yeast gro inh: 6.8; ABCG2 inh: 4.6; Lmaj promast: -6.0; ABCB1 inh: 0.5

How did COc1cc(CC(C#N)(CO)c2nc3ccccc3[nH]2)ccc1OC(F)F (centres undefined) do in these assays?
RAM inhibit: 3.0; WT yeast gro inh: 11.8; ABCG2 inh: 14.7; Lmaj promast: 82.3*; ABCB1 inh: 0.4

How did CCCn1c(=O)[nH]c(=O)c2c1nc(-c1ccc(OC)c(Br)c1)n2CCOC do in these assays?
RAM inhibit: 1.2; WT yeast gro inh: -7.5; ABCG2 inh: 23.5; Lmaj promast: 37.1; ABCB1 inh: 1.0

Results for CC1CCC(N(CCCN)Cc2ccco2)CC1C (centres undefined) ?
RAM inhibit: 0.8; WT yeast gro inh: -10.3; ABCG2 inh: 0.2; Lmaj promast: 21.8; ABCB1 inh: 0.3

How did CC(C)(C)n1cc(S(=O)(=O)c2ccccc2)[nH]c1=O do in these assays?
RAM inhibit: -0.6; WT yeast gro inh: -11.9; ABCG2 inh: 1.1; Lmaj promast: -0.7; ABCB1 inh: 0.4

Results for Cc1cc(=O)n(C2CCS(=O)(=O)C2)[nH]1 (centres undefined) ?
RAM inhibit: 0.2; WT yeast gro inh: -6.8; ABCG2 inh: -1.7; Lmaj promast: -3.7; ABCB1 inh: -0.7

How did CCOc1ccc(S(=O)(=O)NC(C)C)cc1C(N)=O do in these assays?
RAM inhibit: 3.6; WT yeast gro inh: -18.4; ABCG2 inh: 1.2; Lmaj promast: -1.9; ABCB1 inh: 0.6

Results for NC(=O)c1cc([N+](=O)[O-])cc2c1C=Cc1ccccc1O2 ?
RAM inhibit: 4.8; WT yeast gro inh: -7.5; ABCG2 inh: 0.1; Lmaj promast: 90.3*; ABCB1 inh: -0.1

Results for N#Cc1c2nc3ccccc3nc2n2cc(NC(=O)c3ccc(F)cc3)ccc12 ?
RAM inhibit: 9.8*; WT yeast gro inh: 7.9; ABCG2 inh: -9.3; Lmaj promast: 40.9; ABCB1 inh: -0.7

What do the screens show for `C=CCNC(=O)c1oc2ccc(S(=O)(=O)N(CC)CC)cc2c1C`?
RAM inhibit: 2.7; WT yeast gro inh: -5.7; ABCG2 inh: 4.9; Lmaj promast: 98.5*; ABCB1 inh: 1.1

Results for O=C(O)CCCNc1ccc(S(=O)(=O)N2CCCCC2)cc1 ?
RAM inhibit: 2.5; WT yeast gro inh: -0.4; ABCG2 inh: 1.4; Lmaj promast: -2.4; ABCB1 inh: 0.8

Results for O=C(NNC(=O)c1ccc(F)cc1)C(=O)N1CCCCC1 ?
RAM inhibit: 3.2; WT yeast gro inh: -2.5; ABCG2 inh: 2.5; Lmaj promast: 94.7*; ABCB1 inh: 0.4

Results for Cc1noc(C)c1CN1C(=O)NC2(CCCCCCC2)C1=O ?
RAM inhibit: 1.9; WT yeast gro inh: -7.0; ABCG2 inh: -2.1; Lmaj promast: 100.0*; ABCB1 inh: -2.0

What do the screens show for `NC(Cc1ccccc1)C(O)(c1ccccc1)c1ccccc1` (centres undefined)?
RAM inhibit: 2.3; WT yeast gro inh: 9.9; ABCG2 inh: 0.3; Lmaj promast: 11.3; ABCB1 inh: 0.4

Results for CN(C)C(=O)COc1ccc2ccc(=O)oc2c1 ?
RAM inhibit: -0.3; WT yeast gro inh: -1.5; ABCG2 inh: -5.3; Lmaj promast: -2.7; ABCB1 inh: -8.3

How did COc1cc(OC)cc(-c2nc(-c3cccs3)no2)c1 do in these assays?
RAM inhibit: 9.8*; WT yeast gro inh: -8.5; ABCG2 inh: 12.7; Lmaj promast: -5.0; ABCB1 inh: 1.1

What do the screens show for `CCN(Cc1cnn(C)c1)C(=O)CC1C(=O)NCCN1Cc1cccc(OC)c1OC` (centres undefined)?
RAM inhibit: -0.5; WT yeast gro inh: -7.8; ABCG2 inh: -2.0; Lmaj promast: -3.7; ABCB1 inh: -0.5

What do the screens show for `CC(C)OCCCn1c(=N)c(C(N)=S)cc2c(=O)n3ccccc3nc21`?
RAM inhibit: 1.6; WT yeast gro inh: -7.2; ABCG2 inh: 0.4; Lmaj promast: 100.5*; ABCB1 inh: 0.1

What do the screens show for `S=c1[nH]nc(COc2ccccc2)n1Cc1ccccc1`?
RAM inhibit: 2.0; WT yeast gro inh: 49.3; ABCG2 inh: -3.7; Lmaj promast: 3.0; ABCB1 inh: -1.2

How did Cc1ccc2[nH]c3c(N4CCOCC4)ncnc3c2c1 do in these assays?
RAM inhibit: 1.5; WT yeast gro inh: 5.0; ABCG2 inh: 0.9; Lmaj promast: 35.4; ABCB1 inh: -0.2

What do the screens show for `Nc1ccc(N2CCCCC2)cc1N1CCCCC1`?
RAM inhibit: -0.1; WT yeast gro inh: 71.7*; ABCG2 inh: -4.7; Lmaj promast: 100.2*; ABCB1 inh: -4.9

How did O=C(COC(=O)c1ccc(O)cc1)Nc1ccccc1-c1ccccc1 do in these assays?
RAM inhibit: 1.8; WT yeast gro inh: -10.7; ABCG2 inh: 8.4; Lmaj promast: 56.7*; ABCB1 inh: 1.1

How did CCCN(CC(=O)Nc1ccc(Cl)cc1Cl)C(=O)/C=C/c1cc(OC)ccc1OC do in these assays?
RAM inhibit: 10.7*; WT yeast gro inh: 46.6; ABCG2 inh: 36.5; Lmaj promast: -3.1; ABCB1 inh: 5.1

What do the screens show for `O=C(NC(=S)NCCCN1CCOCC1)c1ccc([N+](=O)[O-])cc1`?
RAM inhibit: 0.9; WT yeast gro inh: 0.3; ABCG2 inh: 2.9; Lmaj promast: 53.0*; ABCB1 inh: 1.5

How did O=C(COC(=O)c1cccnc1Cl)NCc1ccco1 do in these assays?
RAM inhibit: 4.8; WT yeast gro inh: 0.0; ABCG2 inh: 0.6; Lmaj promast: -7.6; ABCB1 inh: 0.1

Results for COc1ccc(CC(=O)Nc2ccc(C(=O)NCC(C)C)cc2)cc1 ?
RAM inhibit: 3.6; WT yeast gro inh: -23.5; ABCG2 inh: 0.5; Lmaj promast: 54.5*; ABCB1 inh: -0.1

Results for CCN(CC)S(=O)(=O)c1ccc(C(=O)Nc2cc(C)cc(C)c2)cc1 ?
RAM inhibit: 7.1; WT yeast gro inh: -10.9; ABCG2 inh: 12.5; Lmaj promast: 8.6; ABCB1 inh: 1.4
